Results on one compound are retold here after ChEMBL document CHEMBL1143438, “N-Glycine-sulfonamides as potent dual orexin 1/orexin 2 receptor antagonists” (Bioorg Med Chem Lett, 2008).

As usually defined, the AUC is concentration integrated over time. A word on the IC50: it is the concentration that gives 50% inhibition. A word on the bioavailability: it is the share of a dose that reaches the circulation, judged against a reference dose that is usually intravenous. As a reminder, the clearance is a measure of how efficiently the substance is removed, as volume per time. Read a low clearance as a low capacity for elimination. What is called Cmax is the maximum level reached in the sampled fluid or tissue. Usually half-life stands for how long it takes for the measured level to halve. Read a high half-life as slow decline. Broadly, the Tmax is the time at which the peak concentration occurs.

Data set [1] relates to Rattus norvegicus. Nature of the data set: Effect on behavioral activity in po dosed Wistar rat assessed as increase in time spent on non-rapid eye movement sleep after 12 hrs in dark. Type of data set: functional, organism-based. The method in brief: (§1)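 Freely moving adult male Wistar rats with radiotelemetric probes recording EEG, EMG, locomotor activity and body temperature in home cage; oral dosing in 100% PEG-400 at start of dark phase (100, 300 mg/kg). Home cage activity, active wake, non-REM and REM time integrated over 12-h night. Groups of 7–8, crossover, ≥4-day washout; mean ± SEM, one-way ANOVA with Bonferroni post hoc.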

For data set [2], the system named is Rattus norvegicus. Nature of the data set: Drug level in Wistar rat brain at 100 mg/kg, po. Type of data set: ADME, organism-based. Also on record: dose 100 mg/kg, route oral. The settings on record: in vivo. The method in brief: (§2)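 Male Wistar rats given 100 mg/kg po; plasma, CSF and brain sampled 1 and 3 h post-dose from same animal (±5 min). Blood from vena cava caudalis into EDTA; CSF from cisterna magna avoiding blood; brain taken after cardiac perfusion with 10 mL 0.9% NaCl, homogenized in 1 volume cold phosphate buffer pH 7.4; total brain concentration in ng/g.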

Data set [3] relates to Rattus norvegicus. Nature of the data set: Effect on behavioral activity in po dosed Wistar rat assessed as change in time spent on non-rapid eye movement sleep in dark. Type of data set: functional, organism-based. The method in brief:
as §1

Data set [4] deals with Rattus norvegicus. Nature of the data set: Effect on behavioral activity in po dosed Wistar rat assessed as increase in time spent on rapid eye movement sleep after 12 hrs in dark. The format is functional, organism-based. The procedure, abridged: as §1
Data set [5] is described as follows: Drug level in Wistar rat brain at 100 mg/kg, po after 3 hrs. Type of data set: ADME, organism-based. Also on record: dose 100 mg/kg, route oral. The settings on record: read-out: Drug uptake. The method in brief:
as §2

Data set [6] is described as follows: AUC in Wistar rat at 1 mg/kg, iv. The format is ADME, organism-based. On the set-up: dose 1 mg/kg, route intravenous. The settings on record: plasma. The procedure, abridged: (§3)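 Male Wistar rats on 12-h light/dark cycle; single iv dose 1 mg/kg in 5%/95% (v/v) DMSO : 30/70 hydroxypropyl-β-cyclodextrin/sterile water; one or two animals. Serial blood drawn into Na-EDTA tubes at various time-points, centrifuged to plasma; parameters (clearance mL/min kg, Vss L/kg) derived from plasma concentration–time profiles.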

In data set [7] the target is T1, Orexin/Hypocretin receptor type 1 (Homo sapiens, UniProt O43613).
T1 sequence (O43613 whole entry): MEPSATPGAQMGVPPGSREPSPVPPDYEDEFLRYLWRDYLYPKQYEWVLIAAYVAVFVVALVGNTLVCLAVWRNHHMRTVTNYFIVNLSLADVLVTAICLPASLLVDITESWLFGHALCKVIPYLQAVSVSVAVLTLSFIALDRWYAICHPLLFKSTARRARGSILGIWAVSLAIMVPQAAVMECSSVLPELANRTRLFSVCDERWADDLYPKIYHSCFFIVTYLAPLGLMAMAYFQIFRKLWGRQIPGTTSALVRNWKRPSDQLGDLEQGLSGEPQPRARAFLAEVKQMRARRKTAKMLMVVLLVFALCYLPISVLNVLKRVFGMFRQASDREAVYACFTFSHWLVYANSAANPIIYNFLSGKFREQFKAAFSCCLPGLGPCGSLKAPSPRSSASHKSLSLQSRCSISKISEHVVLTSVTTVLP
Nature of the data set: Inhibition of human OX1 receptor expressed in CHO cells assessed as […] calcium mobilization by FLIPR assay. The format is functional, cell-based. The procedure, abridged:
(§4)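 CHO cells expressing human OX1 or OX2 receptor, loaded with fluo-3 AM at 37 °C in 5% CO2, then washed. Antagonist added at varying concentrations before orexin A; intracellular Ca2+ rise read as fluorescence change by FLIPR. IC50 taken as concentration inhibiting 50% of agonist response.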
For orientation: Calcium assays in cells follow changes in intracellular calcium, usually with a dye or a luminescent sensor.

The test system of data set [8] is Rattus norvegicus. Nature of the data set: Effect on behavioral activity in po dosed Wistar rat assessed as change in time spent active wake in dark. The format is functional, organism-based. The procedure, abridged:
as §1

Data set [9] relates to Rattus norvegicus. Nature of the data set: Effect on behavioral activity in po dosed Wistar rat assessed as decrease in home cage activity in dark. Type of data set: functional, organism-based. The procedure, abridged: as §1
For data set [10], the system named is Rattus norvegicus. Nature of the data set: Effect on behavioral activity in Wistar rat assessed as increase in time spent on rapid eye movement sleep at 300 mg/kg, po after 12 hrs. Type of data set: functional. The procedure, abridged: as §1
The nature of data set [11]: Oral bioavailability in Wistar rat at 10 mg/kg. Type of data set: ADME, organism-based. The settings on record: in vivo. The method in brief:
(§5)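 Oral dosing of male Wistar rats at 10 mg/kg formulated in 100% PEG-400, three animals. Serial blood collected into Na-EDTA at various times, spun to plasma. Cmax (ng/mL), Tmax (h), AUC (ng h/mL) from plasma concentration–time curve; F as percent of dose.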

For data set [12], the target named is T2, Orexin receptor type 2 (Homo sapiens, UniProt O43614).
T2 sequence (O43614 whole entry): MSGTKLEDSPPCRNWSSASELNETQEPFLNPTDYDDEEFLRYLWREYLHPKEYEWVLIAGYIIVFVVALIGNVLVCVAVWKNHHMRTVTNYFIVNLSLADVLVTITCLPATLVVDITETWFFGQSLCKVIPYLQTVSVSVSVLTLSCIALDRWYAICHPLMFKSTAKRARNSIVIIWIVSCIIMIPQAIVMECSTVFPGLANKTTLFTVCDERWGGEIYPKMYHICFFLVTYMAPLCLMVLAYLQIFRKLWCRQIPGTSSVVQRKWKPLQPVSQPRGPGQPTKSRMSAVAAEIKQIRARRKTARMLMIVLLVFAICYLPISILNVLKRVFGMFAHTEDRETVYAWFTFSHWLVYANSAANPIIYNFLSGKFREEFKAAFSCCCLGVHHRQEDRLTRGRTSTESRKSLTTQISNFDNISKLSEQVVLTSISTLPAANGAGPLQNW
Nature of the data set: Inhibition of human OX2 receptor expressed in CHO cells assessed as […] calcium mobilization by FLIPR assay. Type of data set: functional, cell-based. The procedure, abridged:
as §4

Data set [13] relates to Rattus norvegicus. Nature of the data set: Effect on behavioral activity in po dosed Wistar rat assessed as change in time spent on rapid eye movement sleep in dark. The format is functional, organism-based. The method in brief:
as §1

The nature of data set [14]: Volume of distribution at steady state in Wistar rat at 1 mg/kg, iv. On the set-up: dose 1 mg/kg, route intravenous. Type of data set: ADME, organism-based. The settings on record: in vivo, read-out: Vdss. The method in brief:
as §3

The nature of data set [15]: Clearance in Wistar rat plasma at 1 mg/kg, iv. Type of data set: ADME, organism-based. Also on record: dose 1 mg/kg, route intravenous. The method in brief: as §3
A short description of data set [16]: Cmax in Wistar rat at 10 mg/kg, po. On the set-up: dose 10 mg/kg, route oral. Type of data set: ADME, organism-based. The settings on record: in vivo. The procedure, abridged:
as §5

The nature of data set [17]: AUC in Wistar rat at 10 mg/kg, po. The format is ADME, organism-based. On the set-up: dose 10 mg/kg, route oral. The settings on record: plasma. The procedure, abridged: as §5
Data set [18] in a line: Half life in Wistar rat at 1 mg/kg, iv. Type of data set: ADME, organism-based. Also on record: dose 1 mg/kg, route intravenous. The settings on record: in vivo. The method in brief:
as §3

Data set [19] deals with Rattus norvegicus. Nature of the data set: Effect on behavioral activity in Wistar rat assessed as increase in time spent on non-rapid eye movement sleep at 300 mg/kg, po after 12 hrs. Type of data set: functional. The procedure, abridged:
as §1

Data set [20] is described as follows: Tmax in Wistar rat at 10 mg/kg, po. The format is ADME, organism-based. Also on record: dose 10 mg/kg, route oral. The settings on record: in vivo. The procedure, abridged: as §5

Each structure is given as a SMILES string. Calls of active or inactive are those of the source. The calls are words filed in the database; no cut-off is given here.

Regarding `CCN(C(=O)CN(c1cc(N(C)C)ccc1Cl)S(=O)(=O)c1ccc(OC)c(OC)c1)c1cccc(C)n1`, the Activity result in data set [1] is “Dose-dependent effect”; in [4] it was “Dose-dependent effect”; in data set [9] it was “Dose-dependent effect”; in [10] it was 17%; in [19], 83%. This compound also showed a Drug uptake in data set [2] of 10 ng/g. The result in data set [3], in data set [8] and in data set [13] was Active. Moreover, the concentration at 3 h in [5] is 66 ng/g. Moreover, the AUC came out at 434 ng·h/mL in [6] and 2290 ng·h/mL in data set [17]. Also, the values for the IC50 in [7] and in data set [12] were 17 nM and 5 nM, respectively. This compound also yielded a bioavailability in [11] of 35%. Besides, the Vd in data set [14] turned out to be 1.7 L/kg. This compound also gave a clearance in data set [15] of 38 mL/min/kg. Further, in data set [16], the Cmax came to 582 ng/mL. In data set [18], the half-life was 30 min. Also, the Tmax in data set [20] was 30 min.
